Test [1] relates to HL-60. Put plainly: Induction of human HL60 cell differentiation assessed as increase in PAD4 expression level after 24 hrs by Western blotting. Type of test: functional, cell-based. In general terms: Immunoblotting shows a protein as a band on a membrane.
In test [2] the test system is HL-60. Put plainly: Induction of human HL60 cell differentiation assessed as increase in PAD4 expression level at 1 to 10 uM by Western blotting. The note with it: TDE = time-dependent effect. Type of test: functional, cell-based.
In test [3] the test system is HL-60. Put plainly: Induction of human HL60 cell differentiation assessed as increase in PAD4 expression level at 10 uM after 6 hrs by Western blotting. It is filed as functional, cell-based.
Test [4] concerns HL-60. Put plainly: Induction of human HL60 cell differentiation assessed as increase in PAD4 expression level at 1 uM after 12 hrs by Western blotting. Type of test: functional, cell-based.
Test [5] concerns HL-60. Kind of test: Induction of human HL60 cell differentiation assessed as increase in PAD4 expression level at 1 uM after 24 hrs by Western blotting. Type of test: functional, cell-based.
In test [6] the target is Protein-arginine deiminase type-4 (Homo sapiens, UniProt Q9UM07). Kind of test: Irreversible inhibition of PAD4 assessed as hydrolysis of benzoyl-L-arginine ethyl ester preincubated for 15 mins measured after 15 mins by fluorometric analysis.
Test [7] relates to TK6. Kind of test: Induction of apoptosis in human TK6 cells assessed as viable cells at 50 ug/ml after 2 hrs by annexin V/propidium iodide staining method relative to control. It is filed as functional. The note with it: TK6, 2 h, read-out: Activity. In outline:
(§1)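 TK6 human lymphoblastoid cells kept in exponential suspension culture in RPMI 1640 with 10% heat-inactivated calf serum, penicillin/streptomycin and 2 mmol/L L-glutamine at 37 °C, 5% CO2. Serum was cut to 1% 12 h before dosing at 50 μg/ml for the stated times. Cells were stained with Annexin V/propidium iodide and analysed as quadrant scatterplots.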

For test [8], the system named is TK6. Kind of test: Induction of apoptosis in human TK6 cells assessed as early apoptotic cells at 50 ug/ml after 2 hrs by annexin V/propidium iodide staining method relative to control. It is filed as functional. A digest of the protocol: as §1
Test [9] has as its system TK6. Put plainly: Induction of apoptosis in human TK6 cells assessed as late apoptotic cells at 50 ug/ml after 2 hrs by annexin V/propidium iodide staining method relative to control. Type of test: functional. In outline: as §1
For test [10], the system named is TK6. Put plainly: Induction of apoptosis in human TK6 cells assessed as necrotic cells at 50 ug/ml after 2 hrs by annexin V/propidium iodide staining method relative to control. Type of test: functional. In outline: as §1
For test [11], the system named is TK6. Kind of test: Induction of apoptosis in human TK6 cells assessed as viable cells at 50 ug/ml after 4 hrs by annexin V/propidium iodide staining method relative to control. It is filed as functional. The conditions noted are these: TK6, 4 h, read-out: Activity. A digest of the protocol: as §1
Test [12] has as its system TK6. Put plainly: Induction of apoptosis in human TK6 cells assessed as late apoptotic cells at 50 ug/ml after 4 hrs by annexin V/propidium iodide staining method relative to control. It is filed as functional. In outline: as §1
The test system of test [13] is TK6. Put plainly: Induction of apoptosis in human TK6 cells assessed as necrotic cells at 50 ug/ml after 4 hrs by annexin V/propidium iodide staining method relative to control. Type of test: functional. In outline: as §1
In test [14] the test system is TK6. Kind of test: Induction of apoptosis in human TK6 cells assessed as viable cells at 50 ug/ml after 8 hrs by annexin V/propidium iodide staining method relative to control. Type of test: functional. The note with it: TK6, 8 h, read-out: Activity. A digest of the protocol: as §1
Test [15] concerns TK6. Kind of test: Induction of apoptosis in human TK6 cells assessed as early apoptotic cells at 50 ug/ml after 8 hrs by annexin V/propidium iodide staining method relative to control. Type of test: functional. In outline:
as §1

The test system of test [16] is TK6. Kind of test: Induction of apoptosis in human TK6 cells assessed as late apoptotic cells at 50 ug/ml after 8 hrs by annexin V/propidium iodide staining method relative to control. Type of test: functional. In outline: as §1
Test [17] has as its system TK6. Put plainly: Induction of apoptosis in human TK6 cells assessed as necrotic cells at 50 ug/ml after 8 hrs by annexin V/propidium iodide staining method relative to control relative to control. Type of test: functional. In outline: as §1
Test [18] concerns TK6. Put plainly: Induction of apoptosis in human TK6 cells assessed as induction of PARP cleavage at 50 ug/ml measured up to 8 hrs by Western blotting. Type of test: functional, cell-based. A digest of the protocol:
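TK6 cells were moved to 1% heat-inactivated calf serum RPMI 1640 12 h beforehand, then exposed to 50 μg/ml for time courses. PARP cleavage was detected by western blot with anti-PARP antibody, using GAPDH as loading control.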

Test [19] deals with Protein-arginine deiminase type-2 (Homo sapiens, UniProt Q9Y2J8). Kind of test: Irreversible inhibition of PAD2 assessed as hydrolysis of benzoyl-L-arginine ethyl ester preincubated for 15 mins measured after 15 mins by fluorometric analysis.
In test [20] the target is T1, Protein-arginine deiminase type-1 (Homo sapiens, UniProt Q9ULC6).
T1 sequence (Q9ULC6 whole entry): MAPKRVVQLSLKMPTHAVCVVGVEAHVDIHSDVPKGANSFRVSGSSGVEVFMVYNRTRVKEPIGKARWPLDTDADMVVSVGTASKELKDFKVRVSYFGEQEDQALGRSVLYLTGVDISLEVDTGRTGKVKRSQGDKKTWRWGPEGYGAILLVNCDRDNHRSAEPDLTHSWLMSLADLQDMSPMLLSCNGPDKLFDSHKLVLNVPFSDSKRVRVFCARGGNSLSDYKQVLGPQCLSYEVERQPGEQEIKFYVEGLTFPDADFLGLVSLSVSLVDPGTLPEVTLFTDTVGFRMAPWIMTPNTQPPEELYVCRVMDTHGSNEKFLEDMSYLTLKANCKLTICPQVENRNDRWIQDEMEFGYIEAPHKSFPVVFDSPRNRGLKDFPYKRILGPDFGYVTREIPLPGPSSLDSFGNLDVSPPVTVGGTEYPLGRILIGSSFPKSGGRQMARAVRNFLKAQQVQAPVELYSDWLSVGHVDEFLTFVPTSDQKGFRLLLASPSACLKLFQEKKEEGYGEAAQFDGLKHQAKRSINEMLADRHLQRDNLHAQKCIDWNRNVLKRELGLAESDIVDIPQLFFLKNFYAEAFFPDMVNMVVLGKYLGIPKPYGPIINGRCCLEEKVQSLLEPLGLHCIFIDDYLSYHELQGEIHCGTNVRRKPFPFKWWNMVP
Put plainly: Irreversible inhibition of PAD1 assessed as hydrolysis of benzoyl-L-arginine ethyl ester preincubated for 15 mins measured after 15 mins by fluorometric analysis.

The target in test [21] is T2, Protein-arginine deiminase type-3 (Homo sapiens, UniProt Q9ULW8).
T2 sequence (Q9ULW8 whole entry): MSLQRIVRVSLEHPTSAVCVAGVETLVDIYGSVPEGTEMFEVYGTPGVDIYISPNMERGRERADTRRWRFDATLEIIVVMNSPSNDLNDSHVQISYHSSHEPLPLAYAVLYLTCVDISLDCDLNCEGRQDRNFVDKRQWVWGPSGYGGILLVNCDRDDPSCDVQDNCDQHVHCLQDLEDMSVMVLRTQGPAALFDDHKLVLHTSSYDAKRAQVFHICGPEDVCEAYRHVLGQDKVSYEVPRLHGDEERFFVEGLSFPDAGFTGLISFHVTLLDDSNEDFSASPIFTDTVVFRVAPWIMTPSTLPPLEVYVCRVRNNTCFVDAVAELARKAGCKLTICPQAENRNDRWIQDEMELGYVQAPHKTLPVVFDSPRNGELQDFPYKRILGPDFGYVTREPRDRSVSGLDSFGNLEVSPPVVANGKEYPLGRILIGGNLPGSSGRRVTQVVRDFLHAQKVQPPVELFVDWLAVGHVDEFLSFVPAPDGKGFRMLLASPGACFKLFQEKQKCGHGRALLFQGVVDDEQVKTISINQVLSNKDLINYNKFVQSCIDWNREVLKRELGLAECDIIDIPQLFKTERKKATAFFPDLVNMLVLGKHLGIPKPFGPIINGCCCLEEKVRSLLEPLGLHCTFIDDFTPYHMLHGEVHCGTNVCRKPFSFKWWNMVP
Put plainly: Irreversible inhibition of PAD3 assessed as hydrolysis of benzoyl-L-arginine ethyl ester preincubated for 15 mins measured after 15 mins by fluorometric analysis.

Test [22] concerns TK6. Kind of test: Induction of apoptosis in human TK6 cells assessed as early apoptotic cells at 50 ug/ml after 4 hrs by annexin V/propidium iodide staining method relative to control. Type of test: functional.
Test [23] concerns HL-60. Kind of test: Cytotoxicity against human HL60 cells assessed as reduction in cell viability after 24 hrs by MTT assay relative to control. The note with it: HL-60, 24 h. It is filed as functional, cell-based. In outline:
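HL60 cells grown in RPMI 1640 with 10% FBS and 1% penicillin-streptomycin at 37 °C, 5% CO2, used at 1 × 10^6 cells/mL. Compounds were added at 100 nM to 100 μM final and incubated 24 h. Viability was read by MTT-type assay as percent of control absorbance, with 1% Triton X-100 as the 100% kill control. Triplicates; EC50 from dose-response fit where possible.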
A general note: Tetrazolium dyes change colour on reduction, which living cells bring about.

The test system of test [24] is HL-60. Put plainly: Potentiation of doxorubicin-induced cytotoxicity against human HL60 cells assessed as reduction in cell viability at 0.1 to 1 uM after 24 hrs by MTT assay relative to control. It is filed as functional. A digest of the protocol:
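HL60 cells (RPMI 1640, 10% FBS, 37 °C, 5% CO2) were exposed for 24 h to doxorubicin alone or together with inhibitor at fixed levels. Viability was read by MTT assay as percent of control absorbance, run in triplicate. Doxorubicin EC50 came from dose-response fits. Interaction was scored by the additive model: observed/expected ratio <0.8 synergistic, 0.8–1.2 additive.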

Calls of active or inactive are those of the source. The rule behind the calls is not given here.

Protein-arginine deiminase type-4, sequence (Q9UM07 whole entry): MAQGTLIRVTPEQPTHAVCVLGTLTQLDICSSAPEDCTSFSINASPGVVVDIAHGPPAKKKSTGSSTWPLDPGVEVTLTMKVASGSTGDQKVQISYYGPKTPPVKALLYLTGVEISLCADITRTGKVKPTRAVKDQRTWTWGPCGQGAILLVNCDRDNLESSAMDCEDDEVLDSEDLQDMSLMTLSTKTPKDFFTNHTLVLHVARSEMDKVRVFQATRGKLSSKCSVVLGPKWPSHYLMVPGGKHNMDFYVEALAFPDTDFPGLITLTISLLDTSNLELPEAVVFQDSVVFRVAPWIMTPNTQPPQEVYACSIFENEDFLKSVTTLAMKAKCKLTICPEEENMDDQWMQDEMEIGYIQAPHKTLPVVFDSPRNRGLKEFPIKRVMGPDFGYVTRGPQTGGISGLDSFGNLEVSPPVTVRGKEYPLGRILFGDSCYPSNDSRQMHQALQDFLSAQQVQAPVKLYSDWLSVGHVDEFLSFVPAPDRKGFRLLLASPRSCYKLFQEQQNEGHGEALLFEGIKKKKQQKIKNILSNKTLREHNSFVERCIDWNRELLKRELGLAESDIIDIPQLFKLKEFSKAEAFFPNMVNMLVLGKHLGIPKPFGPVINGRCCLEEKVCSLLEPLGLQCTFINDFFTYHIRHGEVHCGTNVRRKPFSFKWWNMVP
Protein-arginine deiminase type-2, sequence (Q9Y2J8 whole entry): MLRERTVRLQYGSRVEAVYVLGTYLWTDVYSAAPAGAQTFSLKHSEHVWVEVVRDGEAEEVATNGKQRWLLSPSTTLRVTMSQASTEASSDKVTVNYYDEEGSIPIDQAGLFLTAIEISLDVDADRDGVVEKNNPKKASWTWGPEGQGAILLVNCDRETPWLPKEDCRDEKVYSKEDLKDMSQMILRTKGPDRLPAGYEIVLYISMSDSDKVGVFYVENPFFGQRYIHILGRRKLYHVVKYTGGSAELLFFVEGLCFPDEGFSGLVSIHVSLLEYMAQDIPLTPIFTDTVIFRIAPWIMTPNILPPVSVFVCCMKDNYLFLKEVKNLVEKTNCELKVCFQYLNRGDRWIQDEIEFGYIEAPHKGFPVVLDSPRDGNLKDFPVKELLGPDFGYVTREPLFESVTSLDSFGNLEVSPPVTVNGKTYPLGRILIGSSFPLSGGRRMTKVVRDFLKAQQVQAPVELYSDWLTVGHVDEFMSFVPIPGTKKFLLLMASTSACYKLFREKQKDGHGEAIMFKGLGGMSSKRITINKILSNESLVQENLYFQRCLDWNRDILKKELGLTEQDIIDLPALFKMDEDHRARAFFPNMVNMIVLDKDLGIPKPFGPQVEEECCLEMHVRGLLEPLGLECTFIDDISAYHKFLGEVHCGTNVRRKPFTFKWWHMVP

Consider `N=C(CCl)NCCC[C@H](NC(=O)c1ccccc1C(=O)O)C(N)=O`, for which the Activity result in the test with HL-60 [1] is “Dose-dependent effect”; in the test on HL-60 [2] it was “tde”. Moreover, the result in the test with HL-60 [3], in the test on HL-60 [4] and in the test on HL-60 [5] was Active.

The IC50 is the concentration that gives 50% inhibition. As for `CCCNC(=N)CF`, the IC50 in [6] was > 1000 µM.

As for `N=C(CF)Nc1cccc(C[C@H](NC(=O)c2ccccc2)C(N)=O)c1`, in [6], the IC50 was 310 µM.

As to `N=C(CF)NCCC[C@H](NC(=O)c1ccccc1C(=O)O)C(N)=O.O=C(O)C(F)(F)F`, the results for the viability at 50 µg/mL with TK6 [7], in the test on TK6 [11] and with TK6 [14] were 88%, 74.9% and 60.1%, respectively. The Activity with TK6 [8] was 8.3%; with TK6 [9] it was 3.3%; in the test with TK6 [10], 0.3%; with TK6 [12] it was 4.8%; in the test with TK6 [13] it was 0.3%; in the test on TK6 [15], 27.7%. Also, the Activity with TK6 [16] is 11.9%; in the test with TK6 [17], 0.3%; with HL-60 [1] it was “Dose-dependent effect”; in the test on HL-60 [2], “tde”. Moreover, the outcome in the test on TK6 [18], in the test on HL-60 [3], in the test with HL-60 [4] and in the test on HL-60 [5] was Active. Also, in test [19], the IC50 was ≥ 50 µM.

With `N=C(CF)Nc1ccc(C[C@H](NC(=O)c2ccccc2)C(N)=O)cc1`, the IC50 in [6] amounted to 310 µM.

In the case of `N=C(CF)Nc1cccc([C@H](NC(=O)c2ccccc2)C(N)=O)c1`, in test [6], the IC50 is 2100 µM.

Take `N=C(CF)NCCC[C@H](NC(=O)c1ccccc1)C(N)=O`: in [20], the IC50 was determined as 29 µM and the Ki is 110 µM. For the same compound, in test [21], the IC50 is 367 µM and the Ki stood at 293 µM.

Regarding `N=C(CF)NCCC[C@H](NS(=O)(=O)c1ccccc1)C(N)=O`, in [6], the IC50 was found to be 500 µM.

With `N=C(CF)NCc1ccc(C[C@H](NC(=O)c2ccccc2)C(N)=O)cc1`, the 50% inhibitory concentration (IC50) in [6] was > 1000 µM.

Turning to `N=C(CCl)NCCC[C@H](NC(=O)c1ccccc1)C(N)=O.O=C(O)C(F)(F)F`, the viability at 50 µg/mL in the test with TK6 [7] was found to be 85.6%; in the test on TK6 [11] it was 78.8%; in the test on TK6 [14], 46.2%. Moreover, the Activity stood at 7.5% in the test on TK6 [8]; 6.8% in the test with TK6 [9]; 0.1% in the test with TK6 [10]; 11.9% with TK6 [22]; 8.9% in the test on TK6 [12]; 0.4% with TK6 [13]. In addition, the Activity turned out to be 20.4% in the test on TK6 [15], 32.6% in the test with TK6 [16] and 0.8% in the test with TK6 [17]. The outcome in the test on TK6 [18] was Active.

As to `N=C(N)CF`, the IC50 in test [6] is > 10000 µM.

Take `N=C(CF)NCCCCNS(=O)(=O)c1ccccc1`: the IC50 in [6] was > 1000 µM.

With `N=C(CF)Nc1ccccc1`, in [6], the IC50 was > 500 µM.

Turning to `N=C(CF)NCc1ccccc1`, the IC50 in test [6] is > 1000 µM.

As to `N=C(CF)NCCC[C@H](NC(=O)c1c[nH]cn1)C(N)=O`, the half-inhibitory concentration (IC50) in [6] is 230 µM.

Broadly, the EC50 is the concentration that produces a half-maximal response. Regarding `COc1cccc2c1C(=O)c1c(O)c3c(c(O)c1C2=O)C[C@@](O)(C(=O)CO)C[C@@H]3O[C@H]1C[C@H](N)[C@H](O)[C@H](C)O1` [DOXORUBICIN], the EC50 with HL-60 [23] is 2.5 µM. Further, the “fold change (FC)” value in the test with HL-60 [24] amounted to 6.

Consider `N=C(CF)NCCCCNC(=O)c1ccccc1`, for which, in test [6], the IC50 is > 1000 µM.

The record behind these values is ChEMBL document CHEMBL1909620, “The development of N-α-(2-carboxyl)benzoyl-N(5)-(2-fluoro-1-iminoethyl)-l-ornithine amide (o-F-amidine) and N-α-(2-carboxyl)benzoyl-N(5)-(2-chloro-1-iminoethyl)-l-ornithine amide (o-Cl-amidine) as second generation protein arginine deiminase (PAD) inhibitors” (J Med Chem, 2011).
